Measurements taken from ChEMBL document CHEMBL2062523, “Synthesis and evaluation of the quorum sensing inhibitory effect of substituted triazolyldihydrofuranones” (Bioorg Med Chem, 2012).
In brackets after ≈: the same amount, converted by molar mass. Activity calls are given as the source filed them. The rule behind the calls is not given here.

Key:
Pseudomonas aeruginosa [1] = assay: Agonist activity at Pseudomonas aeruginosa QSIS2 LasR-mediated quorum sensing co-expressing SacB1 assessed as luminescence at 0.5 mM after 24 hrs by reporter gene assay; type: functional
Pseudomonas aeruginosa [2] = assay: Antimicrobial activity against Pseudomonas aeruginosa PAO1 assessed as reduction of cell viability at 1 mM incubated for 24 hrs post-biofilm growth by CTB staining; type: functional
How it was run: (§1)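 Biofilms were grown 24 h at 37 °C in 2× MH (inoculum OD590 0.1) without compound. Wells were rinsed with saline, fresh medium with compound was added, and plates were held a further 24 h at 37 °C. Metabolically active cells were measured by CTB resazurin fluorescence after 60 min (ex 535/em 590) as % of control biofilm; n ≥ 24.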

Pseudomonas aeruginosa [3] = assay: Antagonist activity at Pseudomonas aeruginosa QSIS2 LasR-mediated quorum sensing co-expressing SacB1 assessed as inhibition of 3-oxo-C12-HSL-induced luminescence at 0.25 mM […] by reporter gene assay; type: functional
[4] = target: T1, Transcriptional activator protein LuxR (Aliivibrio fischeri) (UniProt P12746); assay: Antagonist activity at Vibrio fischeri LuxR-mediated quorum sensing expressed in Escherichia coli JB523 assessed as inhibition of C6-HSL-induced GFP expression at 1 mM after 24 hrs by reporter gene assay; type: functional
T1 sequence (whole entry): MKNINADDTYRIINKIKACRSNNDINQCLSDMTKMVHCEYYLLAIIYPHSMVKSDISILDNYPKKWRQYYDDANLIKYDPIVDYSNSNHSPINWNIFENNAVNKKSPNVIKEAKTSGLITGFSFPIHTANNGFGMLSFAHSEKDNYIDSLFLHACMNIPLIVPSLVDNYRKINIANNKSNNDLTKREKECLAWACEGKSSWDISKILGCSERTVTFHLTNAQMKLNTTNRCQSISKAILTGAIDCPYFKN
How it was run: (§2)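 JB523 GFP biosensor in LB/0.4% NaCl at OD590 0.1 with tetracycline 100 µg/ml final; compounds co-added with C6-HSL (5 µM). Plates kept 24 h at 30 °C, then GFP read at 485/510 nm. Each compound tested in twelve wells, assay repeated at least three times.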

Pseudomonas aeruginosa [5] = assay: Antimicrobial activity against Pseudomonas aeruginosa PAO1 assessed as reduction of biofilm biomass at 1 mM incubated for 24 hrs post-biofilm growth by crystal violet staining; type: functional; set-up: scale not given: the % may be the effect or the level left
How it was run: (§3)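 Mature-biofilm treatment: biofilms grown 24 h at 37 °C without compound, rinsed with saline, then fresh medium containing compound added for a further 24 h at 37 °C. Biomass measured by crystal violet (methanol fixation, acetic acid elution, A590). Reported as % of control biofilm; twelve wells, ≥2 repeats.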

Pseudomonas aeruginosa [6] = assay: Agonist activity at Pseudomonas aeruginosa QSIS2 LasR-mediated quorum sensing co-expressing SacB1 assessed as luminescence after 24 hrs by reporter gene assay; type: functional
[7] = target: T1, Transcriptional activator protein LuxR (Aliivibrio fischeri); assay: Antagonist activity at Vibrio fischeri LuxR expressed in Escherichia coli JB523 assessed as inhibition of C6-HSL-induced GFP expression at 0.5 mM after 24 hrs by reporter gene assay; type: functional; how it was run: as §2
[8] = target: T1, Transcriptional activator protein LuxR (Aliivibrio fischeri); assay: Agonist activity at Vibrio fischeri LuxR-mediated quorum sensing expressed in Escherichia coli JB523 assessed as GFP expression at 0.1 mM after 24 hrs by reporter gene assay; type: functional
How it was run: (§4)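 E. coli JB523 (pJBA130, luxR-PluxI–GFP) overnight culture diluted to OD590 0.1 in LB with 0.4% NaCl, tetracycline 100 µg/ml final. Compounds 100–1000 µM added without signal; C6-HSL (5 µM) as positive control, water as negative. 24 h at 30 °C; GFP fluorescence ex 485/em 510 nm. Twelve wells per compound, ≥3 repeats.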

Pseudomonas aeruginosa [9] = assay: Antibacterial activity against Pseudomonas aeruginosa QSIS2 after 20 hrs by broth microdilution assay; type: functional; details: QSIS2, 20 h
How it was run: (§5)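 EUCAST broth microdilution in triplicate, inoculum about 5 × 10^5 CFU/ml. Incubated 20 h at 37 °C, then OD590 read. Compounds from 100 mM DMSO stocks, diluted in water.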

Pseudomonas aeruginosa [10] = assay: Antagonist activity at Pseudomonas aeruginosa QSIS2 LasR-mediated quorum sensing co-expressing SacB1 assessed as inhibition of 3-oxo-C12-HSL-induced luminescence at 1 mM […] by reporter gene assay; type: functional
[11] = target: T1, Transcriptional activator protein LuxR (Aliivibrio fischeri); assay: (§6) Antagonist activity at Vibrio fischeri LuxR-mediated quorum sensing expressed in Escherichia coli JB523 assessed as inhibition of C6-HSL-induced GFP expression after 24 hrs by reporter gene assay; type: functional; how it was run: as §2
[12] = target: T2, Transcriptional activator protein LuxR (Aliivibrio fischeri, UniProt P12746); assay: as §6; type: functional; how it was run: as §2
T2 sequence (P12746 whole entry): T1 sequence (whole entry)

Pseudomonas aeruginosa [13] = assay: Antagonist activity at Pseudomonas aeruginosa QSIS2 LasR-mediated quorum sensing co-expressing SacB1 assessed as inhibition of 3-oxo-C12-HSL-induced luminescence at 0.1 mM after 24 hrs by reporter gene assay; type: functional
Pseudomonas aeruginosa [14] = assay: Agonist activity at Pseudomonas aeruginosa QSIS2 LasR-mediated quorum sensing co-expressing SacB1 assessed as luminescence at 0.1 mM after 24 hrs by reporter gene assay; type: functional
Pseudomonas aeruginosa [15] = assay: Agonist activity at Pseudomonas aeruginosa QSIS2 LasR-mediated quorum sensing coexpressing SacB1 assessed as […] by reporter gene assay; type: functional
Burkholderia cenocepacia [16] = assay: Antimicrobial activity against Burkholderia cenocepacia LMG16656 assessed as reduction of cell viability at 1 mM after 24 hrs by CTB staining; type: functional, organism-based
How it was run: (§7)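 Overnight MH cultures were centrifuged, resuspended in 2× MH and set to OD590 0.1. Cells adhered 4 h at 37 °C, wells were washed with saline, then compound in 2× MH was added for 20 h at 37 °C. Viable cells were read by resazurin (CTB) fluorescence after 60 min (ex 535/em 590) as % of untreated biofilm; 12 wells, ≥2 repeats.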

Pseudomonas aeruginosa [17] = assay: Antimicrobial activity against Pseudomonas aeruginosa PAO1 assessed as reduction of cell viability at 1 mM after 24 hrs by CTB staining; type: functional, organism-based; how it was run: as §7
Escherichia coli = assay: Antibacterial activity against Escherichia coli JB523 after 20 hrs by broth microdilution assay; type: functional; details: JB523, 20 h; how it was run: as §5
[18] = target: T1, Transcriptional activator protein LuxR (Aliivibrio fischeri); assay: Agonist activity at Vibrio fischeri LuxR-mediated quorum sensing expressed in Escherichia coli JB523 assessed as GFP expression at 0.25 mM after 24 hrs by reporter gene assay; type: functional; how it was run: as §4
Pseudomonas aeruginosa [19] = assay: Antagonist activity at Pseudomonas aeruginosa QSIS2 LasR-mediated quorum sensing co-expressing SacB1 assessed as inhibition of 3-oxo-C12-HSL-induced luminescence at 0.5 mM after 24 hrs by reporter gene assay; type: functional
[20] = Cytotoxicity against human MRC5 cells after 3 days by resazurin reduction assay; type: cell-based
How it was run: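 MRC-5 SV2 human lung fibroblasts in Earle's MEM with 5% FCSi, about 10^4 cells per well, exposed for 3 days at 37 °C and 5% CO2. Viability read by resazurin fluorescence (ex 550/em 590 nm) as % reduction versus untreated wells; CC50 derived.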

[21] = target: T1, Transcriptional activator protein LuxR (Aliivibrio fischeri); assay: Antagonist activity at Vibrio fischeri LuxR-mediated quorum sensing expressed in Escherichia coli JB523 assessed as inhibition of C6-HSL-induced GFP expression at 0.1 mM after 24 hrs by reporter gene assay; type: functional; how it was run: as §2
Pseudomonas aeruginosa [22] = assay: Agonist activity at Pseudomonas aeruginosa QSIS2 LasR-mediated quorum sensing co-expressing SacB1 assessed as luminescence at 0.25 mM after 24 hrs by reporter gene assay; type: functional
Burkholderia cenocepacia [23] = assay: Antimicrobial activity against Burkholderia cenocepacia LMG16656 assessed as inhibition of biofilm formation at 1 mM after 24 hrs by crystal violet staining; type: functional; details: LMG16656, 24 h
How it was run: (§8)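 Overnight MH cultures resuspended in 2× MH at OD590 0.1 and mixed 1:1 with compound or water. Adhesion 4 h at 37 °C without agitation, then washed with saline. Refilled with 2× MH plus compound and incubated 20 h at 37 °C. Methanol-fixed, crystal violet stained, eluted with 33% acetic acid, A590 read. Expressed as % of untreated biofilm; n ≥ 24.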

Pseudomonas aeruginosa [24] = assay: Antimicrobial activity against Pseudomonas aeruginosa PAO1 assessed as inhibition of biofilm formation at 1 mM after 24 hrs by crystal violet staining; type: functional; details: for inhibition at 1000 µM: PAO1, 24 h; how it was run: as §8
Burkholderia cenocepacia [25] = assay: Antimicrobial activity against Burkholderia cenocepacia LMG16656 assessed as reduction of cell viability at 1 mM incubated for 24 hrs post-biofilm growth by CTB staining; type: functional, organism-based; how it was run: as §1
[26] = target: T1, Transcriptional activator protein LuxR (Aliivibrio fischeri); assay: Agonist activity at Vibrio fischeri LuxR-mediated quorum sensing expressed in Escherichia coli JB523 assessed as GFP expression at 1 mM after 24 hrs by reporter gene assay; type: functional; how it was run: as §4
Burkholderia cenocepacia [27] = assay: Antibacterial activity against Burkholderia cenocepacia LMG16656 after 20 hrs by broth microdilution assay; type: functional; details: LMG16656, 20 h; how it was run: as §5
Pseudomonas aeruginosa [28] = assay: Antibacterial activity against Pseudomonas aeruginosa PAO1 after 20 hrs by broth microdilution assay; type: functional; details: PAO1, 20 h; how it was run: as §5
Burkholderia cenocepacia [29] = assay: Antimicrobial activity against Burkholderia cenocepacia LMG16656 assessed as reduction of biofilm biomass at 1 mM incubated for 24 hrs post-biofilm growth by crystal violet staining; type: functional, organism-based; how it was run: as §3
[30] = target: T1, Transcriptional activator protein LuxR (Aliivibrio fischeri); assay: Agonist activity at Vibrio fischeri LuxR-mediated quorum sensing expressed in Escherichia coli JB523 assessed as GFP expression at 0.5 mM after 24 hrs by reporter gene assay; type: functional; how it was run: as §4

Row | SMILES | Activity (Pseudomonas aeruginosa [1]) [%] | Activity (Pseudomonas aeruginosa [2]) | inhibition (Pseudomonas aeruginosa [3]) | inhibition [4] [%] | Activity (Pseudomonas aeruginosa [5]) | Activity (Pseudomonas aeruginosa [6]) | inhibition [7] [%] | Activity [8] | MIC (Pseudomonas aeruginosa [9]) [µM] | inhibition (Pseudomonas aeruginosa [10]) | inhibition [11] | inhibition (Pseudomonas aeruginosa [13]) | Activity (Pseudomonas aeruginosa [14]) | Activity (Pseudomonas aeruginosa [15]) [%] | Activity (Burkholderia cenocepacia [16]) | Activity (Pseudomonas aeruginosa [17]) | MIC (Escherichia coli) [µM] | Activity [18] | inhibition (Pseudomonas aeruginosa [19]) | CC50 at 72 h [20] [µM] | other results
1 | CCCCCCCCc1cn(C2CCOC2=O)nn1 (stereo unspecified) | 19.4 | 28% | inactive | 71.6 | 38% | Dose-dependent effect | 59.8 | inactive | 2500 (≈ 663 µg/mL) | inactive | Dose-dependent effect | inactive | inactive | 29 | Active | Active | 5000 (≈ 1330 µg/mL) | inactive | inactive | > 1000 | IC50 [12]: 308 µM; inhibition [21]: 34.1%; Activity (Pseudomonas aeruginosa [22]): inactive; inhibition at 1000 µM (Burkholderia cenocepacia [23]): 68%; inhibition (Pseudomonas aeruginosa [24]): inactive; Activity (Burkholderia cenocepacia [25]): Active; Activity [26]: 10.6%; MIC (Burkholderia cenocepacia [27]): 2500 µM (≈ 663 µg/mL); MIC (Pseudomonas aeruginosa [28]): 2500 µM (≈ 663 µg/mL); Activity (Burkholderia cenocepacia [29]): Active; Activity [30]: 5.2%
2 | O=C1OCCC1n1cc(CCc2ccccc2)nn1 (stereo unspecified) | 67.2 | 37% | 25.3% | 29.2 | 36% | Dose-dependent effect | 25.7 | inactive | 5000 (≈ 1290 µg/mL) | 43.2% | Dose-dependent effect | 15.8% | 39.1% | 81.4 | Active | Active | 10000 (≈ 2570 µg/mL) | inactive | 35.2% | > 1000 | inhibition [21]: inactive; Activity (Pseudomonas aeruginosa [22]): 41.5%; inhibition at 1000 µM (Burkholderia cenocepacia [23]): 40%; inhibition at 1000 µM (Pseudomonas aeruginosa [24]): 40%; Activity (Burkholderia cenocepacia [25]): Active; Activity [26]: inactive; MIC (Burkholderia cenocepacia [27]): 5000 µM (≈ 1290 µg/mL); MIC (Pseudomonas aeruginosa [28]): 2500 µM (≈ 643 µg/mL); Activity (Burkholderia cenocepacia [29]): Active; Activity [30]: inactive
3 | CCCCCCCCCCCCc1cn(C2CCOC2=O)nn1 (stereo unspecified) | 43.8 | Active | 12.8% | 34.4 | Active | Dose-dependent effect | 23.7 | inactive | 2500 (≈ 804 µg/mL) | 36.5% | Dose-dependent effect | 10.6% | 28.7% | 45.5 | Active | Active | 2500 (≈ 804 µg/mL) | inactive | 30.9% | 670 | inhibition [21]: inactive; Activity (Pseudomonas aeruginosa [22]): 32%; inhibition at 1000 µM (Burkholderia cenocepacia [23]): 70%; inhibition at 1000 µM (Pseudomonas aeruginosa [24]): 46%; Activity (Burkholderia cenocepacia [25]): Active; Activity [26]: inactive; MIC (Burkholderia cenocepacia [27]): 2500 µM (≈ 804 µg/mL); MIC (Pseudomonas aeruginosa [28]): 2500 µM (≈ 804 µg/mL); Activity (Burkholderia cenocepacia [29]): Active; Activity [30]: inactive
